The text below walks through data of ChEMBL document CHEMBL3596197, “Synthesis, topoisomerase I and II inhibitory activity, cytotoxicity, and structure-activity relationship study of 2-phenyl- or hydroxylated 2-phenyl-4-aryl-5H-indeno[1,2-b]pyridines” (Bioorg Med Chem, 2015).

Where only a bound is given, the exact number is not on record here.

In experiment [1] the target is T1, DNA topoisomerase 1 (Homo sapiens) (UniProt P11387).
T1 sequence (whole entry): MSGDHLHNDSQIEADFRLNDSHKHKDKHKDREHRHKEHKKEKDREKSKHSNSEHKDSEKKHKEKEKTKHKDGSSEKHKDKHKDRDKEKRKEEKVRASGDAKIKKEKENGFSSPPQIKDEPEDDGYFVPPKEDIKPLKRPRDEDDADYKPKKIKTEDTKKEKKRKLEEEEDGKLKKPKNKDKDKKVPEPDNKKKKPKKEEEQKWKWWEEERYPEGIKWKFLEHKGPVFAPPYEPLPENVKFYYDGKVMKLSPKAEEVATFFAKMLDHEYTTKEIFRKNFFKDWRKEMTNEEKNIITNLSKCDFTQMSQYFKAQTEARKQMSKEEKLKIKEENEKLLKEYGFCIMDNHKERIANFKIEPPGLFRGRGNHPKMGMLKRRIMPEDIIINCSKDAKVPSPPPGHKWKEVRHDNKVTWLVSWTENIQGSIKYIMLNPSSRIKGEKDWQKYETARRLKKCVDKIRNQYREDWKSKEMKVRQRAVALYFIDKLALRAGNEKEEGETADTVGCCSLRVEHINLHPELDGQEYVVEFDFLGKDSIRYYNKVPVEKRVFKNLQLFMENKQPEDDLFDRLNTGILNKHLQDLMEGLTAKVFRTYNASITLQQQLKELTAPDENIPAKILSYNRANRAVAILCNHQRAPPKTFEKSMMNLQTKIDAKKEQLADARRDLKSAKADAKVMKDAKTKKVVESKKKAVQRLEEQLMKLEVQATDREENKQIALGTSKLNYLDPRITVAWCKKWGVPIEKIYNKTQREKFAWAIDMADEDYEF
The experiment in a line: Inhibition of human recombinant DNA topoisomerse 1 using pBR322 as substrate assessed as inhibition of conversion of supercoiled pBR322 to relaxed form at 20 uM after 30 mins by ethidium bromide staining-based electrophoresis analysis. The method, boiled down:
(§1)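 Relaxation of supercoiled pBR322 (100 ng) by 1 unit recombinant human topo I. Run at 37 °C for 30 min in 10 mM Tris-HCl pH 7.9, 150 mM NaCl, 0.1% BSA, 1 mM spermidine, 5% glycerol. Compounds from 20 mM DMSO stocks. Stopped with sarcosyl, then 1% agarose gel at 15 V for 7 h in TAE. Ethidium bromide stain, UV imaging, bands quantitated.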

The target in experiment [2] is DNA topoisomerase 2-alpha (Homo sapiens) (UniProt P11388). The experiment is described as follows: Inhibition of human recombinant DNA topoisomerse 2 alpha using pBR322 as substrate assessed as inhibition of conversion of supercoiled pBR322 to relaxed form at 20 uM after 30 mins by ethidium bromide staining-based electrophoresis analysis. The method, boiled down: (§2)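 Supercoiled pBR322 (200 ng) with 1 unit human topo IIα, 30 min at 30 °C. Buffer: 10 mM Tris-HCl pH 7.9, 50 mM NaCl, 5 mM MgCl2, 1 mM EDTA, 1 mM ATP, 15 μg/mL BSA. Stopped with EDTA. 1% agarose gel at 25 V for 4 h in TAE, ethidium bromide stain, supercoiled DNA quantitated under UV.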
DNA topoisomerase 2-alpha (Homo sapiens), sequence (P11388 whole entry): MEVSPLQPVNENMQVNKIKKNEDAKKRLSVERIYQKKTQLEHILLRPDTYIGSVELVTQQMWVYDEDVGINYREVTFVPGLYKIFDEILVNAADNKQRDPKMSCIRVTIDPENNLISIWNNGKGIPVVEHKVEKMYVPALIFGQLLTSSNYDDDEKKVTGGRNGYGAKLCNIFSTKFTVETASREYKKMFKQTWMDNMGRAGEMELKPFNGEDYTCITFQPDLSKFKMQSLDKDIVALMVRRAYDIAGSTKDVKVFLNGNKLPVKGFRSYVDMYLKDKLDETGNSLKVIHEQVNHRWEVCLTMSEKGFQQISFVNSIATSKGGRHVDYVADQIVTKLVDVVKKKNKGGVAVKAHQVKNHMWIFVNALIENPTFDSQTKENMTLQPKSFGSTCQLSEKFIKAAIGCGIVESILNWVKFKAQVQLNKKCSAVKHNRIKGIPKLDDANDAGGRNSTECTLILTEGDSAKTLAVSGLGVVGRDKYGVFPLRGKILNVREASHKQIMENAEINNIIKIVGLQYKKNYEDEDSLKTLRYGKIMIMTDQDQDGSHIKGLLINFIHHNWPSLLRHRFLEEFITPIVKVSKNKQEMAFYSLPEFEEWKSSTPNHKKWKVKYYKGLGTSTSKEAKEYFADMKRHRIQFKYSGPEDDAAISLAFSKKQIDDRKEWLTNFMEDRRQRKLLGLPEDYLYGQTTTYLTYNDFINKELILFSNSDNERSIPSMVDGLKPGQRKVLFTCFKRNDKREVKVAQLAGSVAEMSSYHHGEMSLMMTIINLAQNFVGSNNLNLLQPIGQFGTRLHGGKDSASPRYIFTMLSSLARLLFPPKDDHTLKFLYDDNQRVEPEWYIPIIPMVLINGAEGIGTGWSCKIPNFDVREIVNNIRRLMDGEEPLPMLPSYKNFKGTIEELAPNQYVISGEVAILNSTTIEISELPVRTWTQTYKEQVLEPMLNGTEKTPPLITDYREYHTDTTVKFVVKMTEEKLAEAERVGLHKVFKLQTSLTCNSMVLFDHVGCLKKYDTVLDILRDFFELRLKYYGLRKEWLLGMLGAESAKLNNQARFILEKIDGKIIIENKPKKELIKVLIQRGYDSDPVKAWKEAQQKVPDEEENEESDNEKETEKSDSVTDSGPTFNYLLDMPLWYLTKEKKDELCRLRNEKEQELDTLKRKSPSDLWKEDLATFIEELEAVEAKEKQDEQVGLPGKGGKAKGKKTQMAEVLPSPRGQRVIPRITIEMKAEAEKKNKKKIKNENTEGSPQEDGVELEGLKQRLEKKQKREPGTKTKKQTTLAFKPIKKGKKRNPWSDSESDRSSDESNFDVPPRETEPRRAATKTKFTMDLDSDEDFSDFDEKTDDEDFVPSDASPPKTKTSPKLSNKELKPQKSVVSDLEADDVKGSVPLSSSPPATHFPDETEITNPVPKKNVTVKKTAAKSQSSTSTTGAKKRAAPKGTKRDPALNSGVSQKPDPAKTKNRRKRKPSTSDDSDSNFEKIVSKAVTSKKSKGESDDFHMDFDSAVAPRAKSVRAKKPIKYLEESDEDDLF

For a further experiment, the system named is DU-145. The experiment is described as follows: Cytotoxicity against human DU145 cells incubated from day 2 to day 4 by CCK8 assay. The class given is functional, cell-based. An outline of the steps:
(§3)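 Cells seeded at 2~4 × 10^4 per well and grown overnight in medium with 10% FBS at 37 °C, 5% CO2. Day 2: FBS starvation 4 h, then medium with graded compound concentrations. Day 4: CCK-8 added for 4 h more, absorbance read at 450 nm. IC50 from four-parameter logistic fit. Mean ± S.D. of three experiments run in triplicate.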
In general terms: Formazan colour is commonly taken as a measure of viable cells.

Another experiment concerns T47D. The experiment is described as follows: Cytotoxicity against human T47D cells incubated from day 2 to day 4 by CCK8 assay. The class given is functional, cell-based. The method, boiled down: as §3
For another experiment, the system named is HCT-15. The experiment is described as follows: Cytotoxicity against human HCT15 cells incubated from day 2 to day 4 by CCK8 assay. The experiment is classed as functional, cell-based. The method, boiled down: as §3
The target of experiment [3] is T1, DNA topoisomerase 1 (Homo sapiens). The experiment is described as follows: Inhibition of human recombinant DNA topoisomerse 1 using pBR322 as substrate assessed as inhibition of conversion of supercoiled pBR322 to relaxed form at 100 uM after 30 mins by ethidium bromide staining-based electrophoresis analysis. An outline of the steps:
as §1

The target in experiment [4] is DNA topoisomerase 2-alpha (Homo sapiens) (UniProt P11388). The experiment in a line: Inhibition of human recombinant DNA topoisomerse 2 alpha using pBR322 as substrate assessed as inhibition of conversion of supercoiled pBR322 to relaxed form at 100 uM after 30 mins by ethidium bromide staining-based electrophoresis analysis. An outline of the steps:
as §2

Another experiment has as its system HeLa. The experiment in a line: Cytotoxicity against human HeLa cells incubated from day 2 to day 4 by CCK8 assay. The experiment is classed as functional, cell-based. The method, boiled down:
as §3

As usually defined, the inhibition is the percentage by which the read-out fell short of the control. One may read the IC50 as the concentration that inhibits the measured activity by half.

On to `Oc1ccc(-c2cc(-c3ccsc3)c3c(n2)-c2ccccc2C3)cc1`, for which the inhibition in experiment [1] stood at 0%; in experiment [2], 0%; in experiment [3], 90.1%; in experiment [4], 36.9%. The IC50 in the experiment on DU-145, in the experiment with T47D, with HCT-15 and in the experiment on HeLa was greater than 50 µM in each case.

`Oc1cccc(-c2cc(-c3ccsc3)c3c(n2)-c2ccccc2C3)c1`: the inhibition in experiment [1] was found to be 0%; in experiment [2], 37%; in experiment [3], 76.9%; in experiment [4], 77.2%. Further, the IC50 is 2.3 µM with DU-145, 0.94 µM in the experiment on T47D, 6.73 µM with HCT-15 and 1.74 µM in the experiment with HeLa.

For `Oc1ccc(-c2cc(-c3ccco3)c3c(n2)-c2ccccc2C3)cc1`, the inhibition in experiment [1] worked out at 2.7%; in experiment [2], 44.2%; in experiment [3] it was 54.8%; in experiment [4], 59.9%. Also, the IC50 with DU-145, in the experiment with T47D, in the experiment with HCT-15 and in the experiment on HeLa was greater than 50 µM throughout.

`Oc1ccc(-c2cc(-c3cccs3)c3c(n2)-c2ccccc2C3)cc1`: the inhibition in experiment [1] worked out at 0%; in experiment [2], 21.4%; in experiment [3], 69.1%; in experiment [4], 40.1%. The IC50 with DU-145, in the experiment with T47D, with HCT-15 and in the experiment on HeLa was greater than 50 µM throughout.

Turning to `Oc1cccc(-c2cc(-c3cccnc3)c3c(n2)-c2ccccc2C3)c1`, the inhibition was found to be 1.7% in experiment [1], 30.6% in experiment [2], 68.5% in experiment [3] and 50.6% in experiment [4]. Moreover, the IC50 in the experiment with DU-145 is greater than 50 µM; in the experiment on T47D it was greater than 50 µM; with HCT-15 it was greater than 50 µM; with HeLa, 4.67 µM.

As for `c1ccc(-c2cc(-c3ccco3)c3c(n2)-c2ccccc2C3)cc1`, the inhibition in experiment [1] stood at 8.7%; in experiment [2], 25.9%; in experiment [3] it was 73%; in experiment [4] it was 44.5%. The IC50 in the experiment with DU-145 is 5 µM; in the experiment on T47D it was 10.6 µM; with HCT-15, 11.2 µM; with HeLa, 1.42 µM.

As to `Oc1ccc(-c2cc(-c3ccoc3)c3c(n2)-c2ccccc2C3)cc1`, the inhibition in experiment [1] turned out to be 0%; in experiment [2] it was 36.9%; in experiment [3] it was 63.5%; in experiment [4], 40.4%. Further, the IC50 with DU-145, with T47D, in the experiment on HCT-15 and in the experiment on HeLa was greater than 50 µM in each case.

Consider `Oc1cccc(-c2cc(-c3ccoc3)c3c(n2)-c2ccccc2C3)c1`, for which the inhibition in experiment [1] worked out at 0%; in experiment [2] it was 19.3%; in experiment [3] it was 69.2%; in experiment [4] it was 56.2%. For the same compound, the IC50 was 28.9 µM in the experiment with DU-145, greater than 50 µM in the experiment with T47D, greater than 50 µM with HCT-15 and 0.94 µM with HeLa.
